Screens: PubChem BioAssay, several laboratories
TNF death inh – blocks TNF-alpha induced death of Jurkat FADD-/- cells; Jurkat FADD-/- TNF necroptosis rescue, ATP luminescence, 24 h; 0 = TNF only, 100 = no-TNF cells; activation (protection from cell death), % at 10 µM; 220,000 compounds, 0.068% hits; AID 463075;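 active = activation, meaning protection from cell death, of at least 50% relative to plate controls; inactive = activation below 50%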;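 note: necroptosis triggered by 40 ng/mL TNF-alpha added together with compound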
Autophagy mod – autophagy modulation, high-content screen | MEF GFP-LC3 puncta imaging; test concentration mostly 10 µM | calls only at 10 µM (by protocol) | 190,000 compounds, 0.98% hits;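 active = percentage of spot-positive cells more than 3 SD above its plate mean, without a fluorescence outlier flag or 80% toxicity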;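 note: spot-positive cell cutoff set from DMSO-treated cells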
MDM2 E3 inh – blocks human Mdm2 ubiquitin ligase activity. AID 1230. cell-based MDM2 ubiquitination luciferase reporter, 2 h; 0 = plate control, 100 = twice control, blank-subtracted. signal enhancement, % at 5 µM. 210,000 compounds, 0.11% hits;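 active = signal enhancement of 30% or more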;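 note: luminescence tracks abundance of the self-degrading MDM2-luciferase fusion protein; higher signal means inhibition of MDM2 E3 ligase activity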
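Buffer or medium: Cells held in DMEM | Assay system: Stable mammalian line carrying autodegrading MDM2–luciferase fusion reporter | Quantity: 2000 cells/well | Times: 4 h settle plus 2 h compound, 37 °C | Doses: One concentration, 5 µM, with 0.2% DMSO | Technique: Luminescence with SteadyLite reagent, 15 min at room temperature | Benchmarks: Plate controls and plate blanks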
Hck-Nef inh – inhibitors of human Hck kinase activated by Nef | 220,000 compounds, 0.68% hits | inhibition, % at 20 µM | P08631 | Recombinant Hck-YEEI plus Nef, Z-Lyte FRET kinase assay | AID 463187;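 active = Hck-Nef kinase inhibition above about 50%, limit read from the data; inactive = inhibition below that limit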;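 note: 0% = DMSO with Hck plus Nef and 100% = Hck alone without Nef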
Target sequence (P08631 whole entry, looked up): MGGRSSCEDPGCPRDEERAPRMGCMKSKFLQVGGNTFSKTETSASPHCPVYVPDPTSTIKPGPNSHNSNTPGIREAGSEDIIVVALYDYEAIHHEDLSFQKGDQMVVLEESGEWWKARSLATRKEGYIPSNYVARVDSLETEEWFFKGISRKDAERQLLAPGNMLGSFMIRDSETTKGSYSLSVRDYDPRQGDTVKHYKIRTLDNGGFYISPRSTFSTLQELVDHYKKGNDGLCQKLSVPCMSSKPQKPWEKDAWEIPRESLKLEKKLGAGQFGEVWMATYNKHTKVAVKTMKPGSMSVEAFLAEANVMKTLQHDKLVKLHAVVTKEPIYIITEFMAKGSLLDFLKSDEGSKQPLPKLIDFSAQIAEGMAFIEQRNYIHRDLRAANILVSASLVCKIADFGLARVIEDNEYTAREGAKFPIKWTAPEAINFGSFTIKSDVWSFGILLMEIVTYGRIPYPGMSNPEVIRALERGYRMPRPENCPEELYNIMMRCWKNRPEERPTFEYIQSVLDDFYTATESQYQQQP
zVAD death inh – L929 zVAD cell death inhibition. 220,000 compounds, 0.38% hits. AID 1377. L929 zVAD necroptosis rescue, ATP luminescence, 24 h; with zVAD 60 µM. viability rescue, % at 10 µM;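 active = activation, scaled between plate controls, above about 75%, limit read from the data; inactive = activation under that limit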;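 note: 0% = zVAD with DMSO and 100% = DMSO alone without zVAD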
Dynein transport – blocks dynein driven cargo transport along microtubules. 3617.4 mouse cells, GR-EGFP nuclear translocation imaging; test concentration mostly 20 µM; stimulated with dexamethasone, 1 µM; hits give low values. z-score, hits read low. 220,000 compounds, 0.47% hits. AID 1381;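 active = plate z-score of nuclear minus cytoplasmic receptor signal below a set negative limit, without overly bright fluorescence or cell loss, cut at about -3.5 in these data, passing the limit was not always enough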;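 note: z-score of nuclear minus cytoplasmic ring GR-EGFP intensity difference per well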
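medium = tetracycline-free induction medium containing charcoal-stripped FBS | also added = 1.0 µM final dexamethasone stimulus | schedule = 48 h induction, 1 h compound, 30 min dex at 37 °C | technique = fixed, Hoechst-stained cells imaged at 10x for EGFP | measure = GR-EGFP nuclear translocation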
Hck Nef conf – Hck-Nef kinase inhibition, confirmation | shares compounds with Hck-Nef inh | Recombinant Hck-YEEI:Nef, Z-Lyte FRET kinase assay | calls only at 10 µM | 1,300 compounds, 28% hits | AID 463188;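 active = average inhibition of at least 50%, with Z-scores no higher than 3 in both the phospho-tyrosine peptide and fluorescence counterscreens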
Starred values were filed as active, the others as inactive. Only some compounds are listed: those with a hit (about 2.4% of all), similar ones and a draw of the others.

For C/C(=N\Nc1ccc(S(N)(=O)=O)cc1[N+](=O)[O-])c1ccc2c(c1)OCO2 the results were TNF death inh -5, Autophagy mod inactive, MDM2 E3 inh -12, Hck-Nef inh 65*, zVAD death inh -1, Dynein transport 0.31 and Hck Nef conf active.
For CCOC(=O)N1CCN(C(=O)/C=C/c2cccc([N+](=O)[O-])c2)CC1 the results were TNF death inh -1, Autophagy mod inactive, MDM2 E3 inh -11, Hck-Nef inh 31, zVAD death inh 2 and Dynein transport -0.6.
`COc1ccc(C2C(C(C)=O)=C(O)C(=O)N2c2ccc(Br)cn2)cc1` (configuration not stated) gave TNF death inh -2, Autophagy mod inactive, MDM2 E3 inh -6, Hck-Nef inh 1, zVAD death inh 0 and Dynein transport -2.
Screening CCOc1cc(/C=N/NC(=O)c2ccc(-c3csc(Nc4ccc(C)cc4)n3)cc2)ccc1OCC(=O)O returned TNF death inh 1, Autophagy mod inactive, MDM2 E3 inh -6, Hck-Nef inh 52*, zVAD death inh 1, Dynein transport -0.13 and Hck Nef conf inactive.
For O=c1nc(Nc2cccc(Cl)c2)oc2cc(Cl)oc(=O)c12 the results were TNF death inh -25, MDM2 E3 inh -77, Hck-Nef inh 16, zVAD death inh 0 and Dynein transport -3.
For CCc1ccc(CCC(=O)Nc2sc3c(c2C#N)CCCC3)o1 the results were TNF death inh -10, Autophagy mod active, MDM2 E3 inh 3, Hck-Nef inh 0, zVAD death inh 0 and Dynein transport -0.68.
For CC(=O)Nc1nc(C)c(-c2csc(Nc3cccc([N+](=O)[O-])c3)n2)s1 the results were TNF death inh -21, Autophagy mod inactive, MDM2 E3 inh -28, Hck-Nef inh 51*, zVAD death inh 6, Dynein transport -1.4 and Hck Nef conf inactive.
For Cc1cc(C(=O)CN2C(=O)NC3(CCCCC3)C2=O)c(C)n1C the results were TNF death inh 0, Autophagy mod inactive, MDM2 E3 inh -5, Hck-Nef inh 0, zVAD death inh 0 and Dynein transport -0.48.
For O=C(c1ccc(Oc2cc(Cl)cc(Cl)c2)o1)N1CCCCC1 the results were TNF death inh 1, MDM2 E3 inh -1, Hck-Nef inh 7, zVAD death inh 0 and Dynein transport 0.2.
For Cc1cc(Nc2cccc([N+](=O)[O-])c2)c2ccccc2n1 the results were TNF death inh 5, Autophagy mod inactive, MDM2 E3 inh 12, Hck-Nef inh 17, zVAD death inh -1 and Dynein transport -1.2.
COCCOc1cc(N(CC(=O)N(C)C)S(=O)(=O)c2ccccc2)c(Cl)cc1Cl was read as TNF death inh -1, Autophagy mod inactive, MDM2 E3 inh -26, Hck-Nef inh 6, zVAD death inh -1 and Dynein transport -0.94.
COC(=O)c1cccc(Nc2ccc([N+](=O)[O-])cn2)c1 was read as TNF death inh 3, Autophagy mod inactive, MDM2 E3 inh 4, Hck-Nef inh 16, zVAD death inh 45 and Dynein transport -0.38.
`CCc1nnc(NC(=O)CCn2cnc3ccccc3c2=O)s1` gave TNF death inh -1, Autophagy mod inactive, MDM2 E3 inh -13, Hck-Nef inh 21, zVAD death inh 2 and Dynein transport -0.32.
For CCOC(=O)C1(Cc2ccccc2)CCN(Cc2cccc3c2OCO3)CC1 the results were TNF death inh 2, Autophagy mod active, MDM2 E3 inh -10, Hck-Nef inh 15, zVAD death inh 1 and Dynein transport 0.12.
Screening CC(C)Oc1ccc(C(=O)NC(=S)N2CCOCC2)cc1 returned TNF death inh 2, Autophagy mod inactive, MDM2 E3 inh 53*, Hck-Nef inh 7, zVAD death inh -1 and Dynein transport -0.23.
CC1=C(C#N)C(=O)NC(=O)/C1=C/c1ccc(-c2ccc(S(N)(=O)=O)cc2)o1 was read as TNF death inh 1, Autophagy mod inactive, MDM2 E3 inh -5, Hck-Nef inh 52*, zVAD death inh 3, Dynein transport 3 and Hck Nef conf inactive.
For O=C(NCCN1CCOCC1)c1cc2c(=O)n3ccccc3nc2n1Cc1ccccc1 the results were TNF death inh -4, Autophagy mod inactive, MDM2 E3 inh -4, Hck-Nef inh 52*, zVAD death inh 0, Dynein transport -0.072 and Hck Nef conf inactive.
CCSc1nc2c(cnn2-c2ccccc2)c(=O)n1N was read as TNF death inh 3, MDM2 E3 inh -24, Hck-Nef inh 59*, zVAD death inh 3, Dynein transport 1.6 and Hck Nef conf active.
For O=C1/C(=C\c2ccccn2)SC(=S)N1c1ccc(S(=O)(=O)Nc2nccs2)cc1 the results were TNF death inh 0, MDM2 E3 inh -7, Hck-Nef inh 28, zVAD death inh 3 and Dynein transport 0.73.
`O=C1SC(SCc2ccccc2Cl)=N/C1=C\c1ccc(C(=O)O)cc1` gave TNF death inh -3, Autophagy mod inactive, MDM2 E3 inh -11, Hck-Nef inh 63*, zVAD death inh 0, Dynein transport 0.033 and Hck Nef conf inactive.
Screening CCOC(=O)c1cnc2c(-c3ccc(F)cc3)cnn2c1C(F)(F)F returned TNF death inh -5, Autophagy mod inactive, MDM2 E3 inh -19, Hck-Nef inh 82*, zVAD death inh 4, Dynein transport -0.63 and Hck Nef conf inactive.
COc1ccc(OC)c(NC(=O)Nc2cc(C(=O)O)ccc2C)c1 was read as TNF death inh 1, Autophagy mod inactive, MDM2 E3 inh -2, Hck-Nef inh 2, zVAD death inh 0 and Dynein transport -0.56.
CCOC(=O)c1ccc(NNC(=O)CC)c([N+](=O)[O-])c1 was read as TNF death inh 1, Autophagy mod inactive, MDM2 E3 inh -10, Hck-Nef inh 18, zVAD death inh 0 and Dynein transport 0.25.
For COc1ccc(SCCC(=O)NCc2ccncc2)cc1 the results were TNF death inh 2, MDM2 E3 inh -3, Hck-Nef inh 7, zVAD death inh 1 and Dynein transport 0.56.
`Cc1cc(O)c(-c2cc(C(=O)Nc3sc4c(c3C(=O)NCc3ccco3)CCC4)[nH]n2)cc1C` gave TNF death inh 9, Hck-Nef inh 59*, zVAD death inh 1, Dynein transport -0.99 and Hck Nef conf inactive.
